Measured values published in ChEMBL document CHEMBL4610015, “Scaffold-hopping identifies furano[2,3-d]pyrimidine amides as potent Notum inhibitors” (Bioorg Med Chem Lett, 2020).

What was measured:
[1] = target: T1, Palmitoleoyl-protein carboxylesterase NOTUM (Homo sapiens, UniProt Q6P988, C330S); assay type: cell-based
[2] = Apparent permeability across basolateral to apical membrane in dog MDCK-MDR1 cells; assay type: ADME, cell-based, Canis lupus familiaris
[3] = Intrinsic clearance in mouse liver microsomes; assay type: ADME, Microsome; conditions: read-out: CLH
[4] = Efflux ratio of apparent permeability in dog MDCK-MDR1 cells; assay type: ADME, cell-based, Canis lupus familiaris
[5] = Apparent permeability across apical to basolateral membrane in dog MDCK-MDR1 cells; assay type: ADME, cell-based, Canis lupus familiaris
[6] = target: T1, Palmitoleoyl-protein carboxylesterase NOTUM; assay type: ADME, cell-based; conditions: 72 h
[7] = Stability of the compound in citrate buffer at pH 4 measured up to 24 hrs by UPLC-MS analysis; assay type: physicochemical; conditions: pH 4, 24 h
How it was run: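 Incubated in 0.1 M citrate buffer at pH 4 and sampled at several time points up to 24 h. The parent amide was monitored by UPLC-MS.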

T1 sequence (Q6P988 20-496 C330S limits assumed): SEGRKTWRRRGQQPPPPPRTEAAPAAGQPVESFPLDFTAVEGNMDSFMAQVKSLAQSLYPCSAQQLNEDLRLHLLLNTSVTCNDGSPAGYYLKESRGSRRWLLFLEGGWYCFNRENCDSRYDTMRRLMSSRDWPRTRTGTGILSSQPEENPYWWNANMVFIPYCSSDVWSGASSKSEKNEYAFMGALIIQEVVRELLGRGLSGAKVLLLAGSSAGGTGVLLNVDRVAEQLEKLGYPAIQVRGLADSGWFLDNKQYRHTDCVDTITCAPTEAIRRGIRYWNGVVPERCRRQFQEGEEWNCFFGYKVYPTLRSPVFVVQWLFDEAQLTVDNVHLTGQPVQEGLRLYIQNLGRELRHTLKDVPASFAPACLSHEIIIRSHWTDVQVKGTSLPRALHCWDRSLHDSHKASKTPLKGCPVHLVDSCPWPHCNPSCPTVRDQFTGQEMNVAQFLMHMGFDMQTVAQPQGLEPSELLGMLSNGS

| SMILES | IC50 [1] | Papp B→A [2] | microsomal CLint [3] | efflux ratio [4] | Papp A→B [5] | Stability [6] | Stability [7] |
| --- | --- | --- | --- | --- | --- | --- | --- |
| O=C1CN(C(=O)CSc2ncnc3c(C4CC4)c(Cl)sc23)CCN1 |  | 65 ×10⁻⁶ cm/s | 24 µL/min/mg | 8.2 | 7.9 ×10⁻⁶ cm/s |  |  |
| O=C1CN(C(=O)CSc2ncnc3c(C4CC4)c(Cl)sc23)CN1 |  | 14 ×10⁻⁶ cm/s | 19 µL/min/mg | 3.7 | 3.8 ×10⁻⁶ cm/s |  |  |
| O=C(CSc1ncnc2c(C3CC3)c(Cl)sc12)N1CCOCC1 |  | 38 ×10⁻⁶ cm/s | > 500 µL/min/mg | 0.95 | 40 ×10⁻⁶ cm/s |  |  |

Further lines, results first:

| IC50 [1] | Papp B→A [2] | microsomal CLint [3] | efflux ratio [4] | Papp A→B [5] | Stability [6] | Stability [7] | SMILES |
| --- | --- | --- | --- | --- | --- | --- | --- |
| 3 nM |  |  |  |  |  |  | Cc1sc2ncnc(SCC(=O)O)c2c1Cl |
| 1.1 nM | 93 ×10⁻⁶ cm/s | 29 µL/min/mg | 98 | 0.95 ×10⁻⁶ cm/s |  |  | O=C(CSc1ncnc2c(C3CC3)c(Cl)sc12)N1CCn2cnnc2C1 |
|  |  |  |  |  | Stable | Stable | Cc1sc2ncnc(SCC(=O)N3CCn4cnnc4C3)c2c1Cl |
|  |  |  |  |  | Stable | Stable | Cc1sc2ncnc(SCC(=O)N3CC(=O)N(C)C3)c2c1Cl |
